Experimental data collected from several papers.
Protocols differ between the studies behind these lines.
Effect on: enzyme activity
Mode: inhibitor
FGFR1: Fibroblast growth factor receptor 1 (FGFR1, Homo sapiens, UniProt P11362)

O=C(Nc1cnn(-c2csc(C(=O)NC3COC3)c2)c1)Nc1ccccc1Cl has a remaining activity of 95.9% (FGFR1; 5 µM).
With Cc1[nH]c(/C=C2\C(=O)Nc3ccc(F)cc32)c(C)c1C(=O)N[C@H]1CCN(C(=O)N(C)C)C1 the remaining activity was 90% (FGFR1; 1 µM).
With Cn1c(=O)n(-c2ccc(C(C)(C)C#N)cc2)c2c3cc(-c4cnc5ccccc5c4)ccc3ncc21 the remaining activity was 106% (FGFR1; 10 µM).
CC(C)(C)C(=O)c1sc(NC2CCCCC2)nc1N has a remaining activity of 87% (FGFR1; 10 µM).
CC(C)(O)[C@H]1CC[C@H](Nc2ccc3ncc(-c4cccc(C(F)(F)F)c4)n3n2)CC1 has a remaining activity of 97% (FGFR1; 1 µM).
The remaining activity of FC(F)c1nc2ccccc2n1-c1nc(N2CCOCC2)nc(N2CCOCC2)n1 is reported as 102% (FGFR1; 10 µM).
With O=C(Nc1cnn(-c2csc(C(=O)NC3COC3)c2)c1)Nc1c(F)cccc1Cl the remaining activity was 91.4% (FGFR1; 5 µM).
The remaining activity of CCCOc1ccc(OC)c(F)c1C(=O)c1ccc(C(=O)N[C@@H]2CNC[C@H]2NC(=O)c2ccc3[nH]ncc3c2)cc1 is reported as 28% (FGFR1; 10 µM).
The remaining activity of CCN(CC)CCNC(=O)c1c(C)[nH]c(/C=C2\C(=O)Nc3ccc(F)cc32)c1C is reported as 22% (FGFR1; 1 µM).
With COc1cc(Nc2cnc(C#N)c(O[C@H](C)CN(C)C)n2)ncc1-c1cnn(C)c1 the remaining activity was 107% (FGFR1; radiometric; 1 µM).
The remaining activity of Cc1cnc(NC2CCOCC2)nc1-n1cnc(C(=O)NC(CN)c2cc(F)cc(Cl)c2)c1 (stereo not drawn) is reported as 104% (Fibroblast growth factor receptor 1 (FGFR1, Homo sapiens, UniProt P11362, V561M); radiometric; 1 µM).
For CC(C)(C)c1nc2c(s1)c1nc(N)ncc1c1ccc(NS(=O)(=O)c3c(F)cccc3F)c(F)c12, the remaining activity was 90% (FGFR1; radiometric; 1 µM).
